NOD2-RIPK2 inh: NOD2-RIPK2 binding disruptors in cells, primary screen, fluorescence, CHO cells, BLA complementation; Receptor-interacting serine/threonine-protein kinase 2 (Homo sapiens), O43353; 360,000 compounds, 0.38% hits; inhibition, % at 4.98 µM; CCF4 ratio; in the data active means inhibition above about 21%;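 further: 0% = vehicle only and 100% = reference blocker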
TLR4-MyD88 BLA: inhibitors of TLR4-MyD88 association in cells, primary screen, cell-based, HeLa CL3-4, BLA complementation, FRET ratio; HeLa CL3-4 TLR4/MyD88 BLA complementation; AID 861, 2007; Toll-like receptor 4 (Homo sapiens) + Myeloid differentiation primary response protein …; 200,000 compounds, 0.18% hits; inhibition, % at 8.4 µM; in the data active means inhibition above about 25%;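 further: 0% = vehicle and 100% = reference inhibitor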
Target sequence (O00206 whole entry, looked up): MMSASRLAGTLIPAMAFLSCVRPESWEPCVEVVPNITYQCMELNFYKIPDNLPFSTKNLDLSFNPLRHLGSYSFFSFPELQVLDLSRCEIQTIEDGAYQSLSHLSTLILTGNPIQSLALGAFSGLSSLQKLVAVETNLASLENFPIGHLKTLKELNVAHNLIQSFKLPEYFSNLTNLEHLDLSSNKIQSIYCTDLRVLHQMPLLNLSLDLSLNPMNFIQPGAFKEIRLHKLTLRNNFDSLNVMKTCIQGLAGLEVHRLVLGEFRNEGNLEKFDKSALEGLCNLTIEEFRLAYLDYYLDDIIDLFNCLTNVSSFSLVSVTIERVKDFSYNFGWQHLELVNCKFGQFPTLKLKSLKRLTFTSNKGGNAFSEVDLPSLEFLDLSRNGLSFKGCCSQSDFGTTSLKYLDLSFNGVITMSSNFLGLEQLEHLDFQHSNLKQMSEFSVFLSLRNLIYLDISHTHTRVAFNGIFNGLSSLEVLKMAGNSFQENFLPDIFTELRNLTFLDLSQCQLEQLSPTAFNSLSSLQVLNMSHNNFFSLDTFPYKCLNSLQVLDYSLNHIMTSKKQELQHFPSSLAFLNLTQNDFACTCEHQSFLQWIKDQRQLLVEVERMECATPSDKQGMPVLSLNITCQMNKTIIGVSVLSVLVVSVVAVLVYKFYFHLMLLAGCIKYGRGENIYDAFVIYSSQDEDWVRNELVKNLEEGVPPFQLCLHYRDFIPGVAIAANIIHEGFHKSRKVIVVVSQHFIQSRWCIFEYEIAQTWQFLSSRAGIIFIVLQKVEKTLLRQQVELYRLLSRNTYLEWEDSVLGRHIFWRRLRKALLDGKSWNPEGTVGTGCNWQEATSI
Target sequence (Q99836 whole entry, looked up): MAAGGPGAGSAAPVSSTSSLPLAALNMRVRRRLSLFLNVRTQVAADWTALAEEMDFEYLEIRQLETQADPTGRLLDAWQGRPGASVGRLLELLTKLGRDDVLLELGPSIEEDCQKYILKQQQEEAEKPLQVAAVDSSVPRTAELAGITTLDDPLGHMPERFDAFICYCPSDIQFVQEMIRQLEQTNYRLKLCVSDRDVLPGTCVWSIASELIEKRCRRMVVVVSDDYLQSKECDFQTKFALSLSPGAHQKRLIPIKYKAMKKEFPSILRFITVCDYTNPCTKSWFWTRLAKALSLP
MC4R antagonist: MC4R antagonists of cAMP signaling, primary screen, cell-based, TR-FRET, antagonist arm of biased-ligand search. Melanocortin receptor 4 (Homo sapiens), P32245. MC4R-expressing cells, MTII-stimulated cAMP, LANCE TR-FRET. inhibition, % at 6.5 µM. 360,000 compounds, 0.48% hits;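 active means inhibition above its plate's cutoff, the mean of tested wells on that plate plus 3 SD, cut at about 29% in these data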;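 further: 0% = Melanotan II alone and 100% = Melanotan II plus saturating MCL0020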
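System: U2OS-MC4R stable cell line; Technique: Eu-cAMP/anti-cAMP TR-FRET, emission 671 nm; Repeats: single well per compound; Also added: Melanotan II; Dosing: one concentration, 6.5 µM nominal; Schedule: 30-min compound, 1-h challenge, 1-h detection, room temperature.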
NTR1 ag: agonists of human NTR1, primary screen, imaging, U2OS cells, beta-arrestin-GFP, high content. Neurotensin receptor type 1 (Homo sapiens), P30989. NTR1-U2OS beta-arrestin-GFP spot imaging, agonist mode. activation, % at 20 µM. 330,000 compounds, 0.17% hits. AID 493036, 2011;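 active means activation at or above 40% of the spot to cytoplasm intensity ratio, with at least 20 cells analyzed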;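 further: 0% = DMSO without peptide and 100% = 100 nM NTR1 peptide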
TLR9-MyD88 block: inhibitors of TLR9-MyD88 association in cells, primary screen, cell-based, CHO, BLA complementation, fluorescence. Toll-like receptor 9 (Homo sapiens) + Myeloid differentiation primary response protein …. CCF4 FRET ratio. inhibition, % at 4.98 µM. 340,000 compounds, 0.21% hits. AID 504734, 2011;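 active means inhibition above the mean over all tested compounds plus 3 SD, cut at about 21% in these data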;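 further: 0% = DMSO only wells and 100% = clavulanate BLA inhibitor control wells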
MC4R barr agon: MC4R agonists recruiting beta-arrestin, primary screen, cell-based, luminescence, agonist arm of biased-ligand search | Melanocortin receptor 4 (Homo sapiens), P32245 | AID 540308, 2011 | activation, % at 8.9 µM | U2OS MC4R beta-arrestin complementation; percent of melanotan II response, DMSO zero | 360,000 compounds, 0.98% hits;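 active means activation above a per-plate cutoff, the mean activation of sample wells on that plate plus 3 SD, cut at about 8% in these data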
cAMP nonselect: nonselective cAMP signaling inhibitors, parental cells, counter-screen for MC4R biased antagonist project, cell-based, TR-FRET, U2OS, forskolin, triplicate | shares compounds with MC4R antagonist | LANCE TR-FRET | inhibition, % at 6.5 µM | 1,600 compounds, 26% hits | AID 602193, 2012;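 active means mean inhibition over triplicates above the low-control well mean plus 3 SD, set per campaign, cut at about 13% in these data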;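 further: signal is single emission at 671 nm which falls as cellular cAMP rises; 0% = forskolin-stimulated wells and 100% = buffer without forskolin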
MC4R antag conf: MC4R cAMP antagonists, retest, confirmation, cell-based, TR-FRET | 1,600 compounds, 27% hits | AID 602195, 2012 | shares compounds with MC4R antagonist | MC4R-expressing cells, MTII-stimulated cAMP | inhibition, % at 6.5 µM; in the data active means inhibition above about 29%;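 further: 0% = agonist stimulated wells alone and 100% = agonist stimulated wells plus saturating reference antagonist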
* = called active by the depositor; x = not tested or not shown; + = active, no number. Hits are enriched below; roughly 1.9% of the tested compounds scored in any of these assays.

SMILES	NOD2-RIPK2 inh	TLR4-MyD88 BLA	MC4R antagonist	NTR1 ag	TLR9-MyD88 block	MC4R barr agon	cAMP nonselect	MC4R antag conf
C[C@@H]1CN(Cc2nc(Cc3ccccc3F)no2)C[C@H](C)O1	-2	10	33*	0	-4	1	-3	-13
O=C(Nc1ccc(Cl)cc1)N[C@@H]1CC[C@H](CCNS(=O)(=O)c2ccccc2F)O[C@@H]1CO	-8	x	x	x	x	x	x	x
Cc1ccc(S(=O)(=O)NCC(=O)OC(C)C(=O)Nc2ncc(Cl)cc2Cl)cc1 (stereo not drawn)	-1	0	31*	3	4	-2	14*	27
CCOC(=O)c1c(C)[nH]c(C(=O)OCC(=O)N2CCc3ccccc32)c1C	-6	-11	3	-2	0	-2	x	x
CCOCCCNC(=O)c1cc(-c2ccc(Br)s2)nc2ccccc12	-5	x	37*	-1	6	-1	33*	63*
COc1ccc(Br)cc1/C=C/C(=O)NC(=S)Nc1ccc(Cl)c(C(=O)O)c1	-4	-17	30*	2	3	-3	1	0
Cc1noc(C(=O)Nc2cccc(O)c2)c1Cl	7	x	29*	2	-1	1	4	-3
CCOC(=O)CNC(=O)CSc1nc2c(C)cccc2cc1CC	-11	0	34*	0	x	2	0	5
Cc1[nH]nc(S(=O)CC(=O)O)c1[N+](=O)[O-] (stereo not drawn)	-10	17	31*	1	-2	2	-1	-11
COc1ccc2nc(C)cc(SCC(=O)NNC(=O)COc3cccc4ccccc34)c2c1	-12	-4	-1	13	3	1	x	x
C=C(C)c1cccc(C(C)(C)NC(=O)NC2CCN(Cc3ccccc3)CC2)c1	-11	x	5	0	-1	3	x	x
CCOc1ccc(-n2c(SCC(=O)Nc3ccccc3CC)nc3n[nH]c(C)c3c2=N)cc1	x	8	x	1	x	x	x	x
Cn1c(=O)[nH]c(=O)c2c1nc(Br)n2CC(O)COc1ccc(Cl)cc1 (stereo not drawn)	-11	11	31*	4	6	2	-4	-2
O=C(O)c1cc(-c2ccc(Br)s2)nc2ccccc12	-13	x	+	-1	3	0	185*	+
O=C(NNC(=O)c1cccs1)c1ccc(Cl)nc1	-10	x	2	-1	-10	0	x	x
CCOCCCNCc1cc(Cl)cc(Cl)c1OCC	-16	-6	31*	2	-4	0	1	12
CCOC(=O)N1CCN(C(=O)/C=C/c2c(C)nn(-c3ccc(F)cc3)c2Cl)CC1	-1	-2	6	x	-6	1	x	x
COC(=O)CSc1nnc(-c2ccc(S(=O)(=O)NCc3cccs3)cc2)o1	-6	6	43*	9	1	-2	17*	44*
O=C(O)c1cnn(-c2nc(-c3ccc(F)cc3)cs2)c1C(F)(F)F	4	3	32*	0	-1	1	2	4
CN(Cc1ccccc1)Cc1ccccc1C(O)c1ccccc1 (stereo not drawn)	4	x	6	x	-4	3	x	x
OCCC1CN(Cc2ccccn2)CCN1C1CCCC1 (stereo not drawn)	-4	-24	37*	0	-3	0	21*	9
O=C(/C=C/c1ccc(S(=O)(=O)NCc2ccco2)cc1)N1CCN(c2ccccc2)CC1	-8	-6	31*	1	-6	1	1	-4
CC(C)(C)C(=O)NCc1ccc(C(=O)CSc2nnc3n2CCCCC3)s1	-3	x	11	x	0	0	x	x
COC(=O)c1ccccc1C(=O)c1cccc2ccccc12	-4	x	5	1	-1	-1	x	x
O=C(O)c1cnn(-c2nc(-c3ccc(Br)cc3)cs2)c1C(F)(F)F	-2	x	32*	0	0	0	0	2
SMILES	NOD2-RIPK2 inh	TLR4-MyD88 BLA	MC4R antagonist	NTR1 ag	TLR9-MyD88 block	MC4R barr agon	cAMP nonselect	MC4R antag conf
CCn1nnnc1NCc1ccc(OCc2c(F)cccc2Cl)c(OC)c1	0	14	32*	1	0	0	-3	7
Cc1cc(C)c(C#N)c(SCC(O)COc2ccc(Br)cc2)n1 (stereo not drawn)	4	x	11	15	-5	4	x	x
COc1ccc(CN(C)S(=O)(=O)c2nnc(NC(=O)c3ccc(C)cc3)s2)cc1OC	3	x	30*	1	3	-1	4	23
Cc1ccc(NC(=O)C(=O)NCC2CCCO2)cc1 (stereo not drawn)	6	13	-1	-1	-9	-1	x	x
Cc1ccnc(NC(=O)c2cnc(Cl)c(Cl)c2)c1	-2	x	32*	-2	-13	-1	18*	22
CC(C)(C)CC(=O)Nc1cc2c3c(c1)CC(=O)N3CCC2	-5	x	-3	-1	-8	-1	x	x
COc1ccccc1NS(=O)(=O)c1cccc(NC(=O)c2cc3ccccc3oc2=O)c1	2	12	29*	0	-3	7	-5	-11
Cc1cc(NC(=O)COc2ccc3c(C)c(C)c(=O)oc3c2)no1	1	x	5	x	-13	0	x	x
O=C(NC1CCCC1)C1C(c2ccc(C(F)(F)F)cc2)=Nc2ccccc2N1C(=O)c1cccc2ccccc12 (stereo not drawn)	-1	x	x	x	x	x	x	x
CCc1ccc(NC(=O)CCC(=O)Nc2nnc(C(C)C)s2)cc1	4	x	8	0	6	-1	x	x
Cc1cc(Br)ccc1SCC(=O)OCC(O)=C(C#N)c1nc2ccccc2[nH]1	-7	x	7	x	-2	6	x	x
C=CC[C@@H](CC(=O)N(CCO)Cc1ccccc1)C(=O)NC[C@H](OC(=O)[C@@H](CC=C)Cc1ccc(F)cc1)c1ccccc1	-1	x	35*	19	-9	2	0	0
NC(=O)c1cc(S(=O)(=O)N2CCOCC2)ccc1Sc1ccccc1N	0	x	11	0	-1	1	x	x

Screening data (PubChem BioAssay)
